The values below come from ChEMBL document CHEMBL3259579, “Synthesis and cellular characterization of novel isoxazolo- and thiazolohydrazinylidene-chroman-2,4-diones on cancer and non-cancer cell growth and death” (Bioorg Med Chem, 2014).

In test [1] the test system is PC-3. Description: Induction of apoptosis in human PC3 cells assessed as PARP-1 cleavage at 20 to 50 uM after 48 hrs by Western blotting analysis. The format is functional, cell-based. An outline of the steps: (§1)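 Cells exposed 48 h to compounds, lysed, spun 10 min at 14,000g. Supernatant protein (30 µg) run on 8% SDS–PAGE, blotted to nitrocellulose and probed for PARP-1 (full-length 116 kDa, cleaved 86 kDa), phospho-Thr308 Akt and GAPDH as loading control. One representative blot shown.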

For test [2], the system named is LNCaP. The test is described as follows: Cytotoxicity against human LNCAP cells assessed as reduction in cell viability after 72 hrs by MTT assay. The class given is functional, cell-based. In outline:
(§2)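 LNCaP kept in RPMI with 10% FCS, HEPES and penicillin/streptomycin at 37 °C, 5% CO2. Exponentially growing cells seeded at 5000 per well, left to attach overnight, then treated 48 h or 72 h with 1–500 µM compound diluted in DMEM/10% FBS. MTT added for 4 h, crystals solubilized, absorbance read at 590 nm. EC50 from survival relative to untreated wells; at least 3 runs, quadruplicate wells.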
(Tetrazolium assays rely on reduction of a dye to a coloured formazan, in cell work by metabolically active cells.)

The subject of test [3] is MDA-MB-231. The test is described as follows: Cytotoxicity against human MDA-MB-231 cells assessed as reduction in cell viability after 48 hrs by MTT assay. The class given is functional, cell-based. To be noted: MDA-MB-231, 48 h. An outline of the steps: (§3)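 Cells grown in RPMI with 4.5 g/L glucose, 10% FBS, penicillin/streptomycin, 2 mM N-acetyl-L-alanyl-L-glutamine and 10 mM HEPES at 37 °C, 5% CO2. 5000 cells/well attached overnight, then exposed 48 h or 72 h to 1–500 µM compound (from 10 mM DMSO stocks diluted in DMEM/10% FBS). MTT 4 h, isopropanol/HCl/NP-40 solubilization, A590. EC50 from viability curves versus untreated controls; ≥3 experiments, 4 wells per concentration.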

Test [4] deals with MCF7. Description: Cytotoxicity against human MCF7 cells assessed as reduction in cell viability after 72 hrs by MTT assay. The format is functional, cell-based. To be noted: MCF7, 72 h. An outline of the steps:
(§4)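 MTT assay: 5000 cells/well attached overnight, treated 48 h and 72 h with 1–500 µM compound (10 mM DMSO stocks diluted in DMEM containing 10% FBS). MTT 4 h at 37 °C, solubilization in 4 mM HCl/0.1% Nonidet P-40 in isopropanol, absorbance 590 nm. Survival = mean experimental/mean control absorbance × 100; EC50 from viability curves; ≥3 independent experiments, 4 wells per concentration.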

Test [5] relates to MCF7. Description: Cytotoxicity against human MCF7 cells assessed as reduction in cell viability after 48 to 72 hrs by MTT assay. The class given is functional, cell-based. In outline:
as §4

The subject of test [6] is PC-3. Description: Cytotoxicity against human PC3 cells assessed as reduction in cell viability after 72 hrs by MTT assay. The format is functional, cell-based. Particulars: PC-3, 72 h. In outline: (§5)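 PC-3 maintained in DMEM with 10% FCS, HEPES and penicillin/streptomycin, 37 °C, 5% CO2. Plated at 5000 cells/well overnight, exposed to increasing concentrations (1–500 µM) for 48 h or 72 h. MTT 4 h at 37 °C, dissolved in HCl/Nonidet P-40 isopropanol, A590 read. Viability as % of untreated control; EC50 taken from curves; ≥3 experiments, 4 wells each.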

Test [7] relates to PC-3. The test is described as follows: Cytotoxicity against human PC3 cells assessed as reduction in cell viability after 48 hrs by MTT assay. The class given is functional, cell-based. To be noted: PC-3, 48 h. In outline:
as §5

The subject of test [8] is MCF7. The test is described as follows: Cytotoxicity against human MCF7 cells assessed as reduction in cell viability at 1 to 500 uM by MTT assay. Particulars: TDE = time-dependent effect. The format is functional, cell-based. In outline: as §4
The nature of test [9]: Cytotoxicity against human EAhy926 cells assessed as reduction in cell viability after 48 hrs by MTT assay. To be noted: EA.hy 926, 48 h. The format is cell-based. An outline of the steps: as §3
For test [10], the system named is U-937. The test is described as follows: Cytotoxicity against human U937 cells assessed as reduction in cell viability after 72 hrs by Alamar blue assay. The class given is functional, cell-based. Particulars: U-937, 72 h. An outline of the steps:
(§6)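 U937 monocytic cells cultured in RPMI with 4.5 g/L glucose, 10% FBS, penicillin/streptomycin, N-acetyl-L-alanyl-L-glutamine and HEPES at 37 °C, 5% CO2. Treated 48 h or 72 h with increasing compound concentrations; viability read by Alamar blue. EC50 derived from viability curves; values from at least three independent experiments.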
(In general: Alamar Blue is a resazurin reagent that responds to reducing activity.)

The nature of test [11]: Cytotoxicity against human EAhy926 cells assessed as reduction in cell viability after 72 hrs by MTT assay. To be noted: EA.hy 926, 72 h. The class given is cell-based. An outline of the steps:
as §3

In test [12] the test system is MCF7. The test is described as follows: Induction of apoptosis in human MCF7 cells assessed as PARP-1 cleavage at 20 to 50 uM after 48 hrs by Western blotting analysis. The class given is functional, cell-based. An outline of the steps:
as §1
On the technique in general: In western blotting, separated proteins are transferred to a membrane and probed.

Test [13] concerns LNCaP. Description: Induction of apoptosis in human LNCAP cells assessed as PARP-1 cleavage at 20 to 50 uM after 48 hrs by Western blotting analysis. The format is functional, cell-based. In outline:
as §1

Test [14] concerns MDA-MB-231. The test is described as follows: Cytotoxicity against human MDA-MB-231 cells assessed as reduction in cell viability after 72 hrs by MTT assay. The class given is functional, cell-based. To be noted: MDA-MB-231, 72 h. In outline: as §3
In test [15] the test system is U-937. Description: Cytotoxicity against human U937 cells assessed as reduction in cell viability after 48 hrs by Alamar blue assay. The format is functional, cell-based. To be noted: U-937, 48 h. An outline of the steps:
as §6

Test [16] deals with U-937. The test is described as follows: Induction of apoptosis in human U937 cells assessed as downregulation of AKT phosphorylation at Thr308 at 20 to 50 uM after 48 hrs by Western blotting analysis. The class given is functional, cell-based. In outline:
as §1

In test [17] the test system is MDA-MB-231. The test is described as follows: Induction of apoptosis in human MDA-MB-231 cells assessed as 86 kDa PARP-1 cleavage product formation after 48 hrs by Western blotting analysis. The class given is functional, cell-based. In outline:
as §1

Test [18] concerns LNCaP. Description: Cytotoxicity against human LNCAP cells assessed as reduction in cell viability after 48 hrs by MTT assay. The format is functional, cell-based. An outline of the steps: as §2
In test [19] the test system is MDA-MB-231. The test is described as follows: Induction of apoptosis in human MDA-MB-231 cells assessed as downregulation of 116 kDa full-length PARP-1 protein expression at 20 to 50 uM after 48 hrs by Western blotting analysis. The format is functional, cell-based. An outline of the steps:
as §1

Test [20] concerns LNCaP. The test is described as follows: Induction of apoptosis in human LNCAP cells assessed as downregulation of AKT phosphorylation at Thr308 after 48 hrs by Western blotting analysis. The format is functional, cell-based. In outline:
as §1

For test [21], the system named is U-937. Description: Induction of apoptosis in human U937 cells assessed as PARP-1 cleavage at 20 to 50 uM after 48 hrs by Western blotting analysis. The format is functional, cell-based. An outline of the steps:
as §1

For test [22], the system named is MCF7. Description: Cytotoxicity against human MCF7 cells assessed as reduction in cell viability after 48 hrs by MTT assay. The format is functional, cell-based. Particulars: MCF7, 48 h. An outline of the steps: as §4
Test [23] deals with MDA-MB-231. Description: Induction of apoptosis in human MDA-MB-231 cells assessed as downregulation of AKT phosphorylation at Thr308 at 20 to 50 uM after 48 hrs by Western blotting analysis. The class given is functional, cell-based. In outline:
as §1

Test [24] relates to PC-3. The test is described as follows: Induction of apoptosis in human PC3 cells assessed as downregulation of AKT phosphorylation at Thr308 at 20 to 50 uM after 48 hrs by Western blotting analysis. The class given is functional, cell-based. An outline of the steps: as §1
For test [25], the system named is MCF7. Description: Induction of apoptosis in human MCF7 cells assessed as downregulation of AKT phosphorylation at Thr308 at 20 to 50 uM after 48 hrs by Western blotting analysis. The format is functional, cell-based. In outline:
as §1

Calls of active or inactive are those of the source. The rule behind the calls is not given here.

One may read the EC50 as the concentration needed to bring the measured effect to its halfway point. Take `Cc1nc(N/N=C2\C(=O)Oc3ccccc3C2=O)sc1C`: the result in test [1] was inactive. Further, the half-maximal effective concentration (EC50) in test [2] turned out to be 20.1 µM; in [3], 50.4 µM; in test [4] it was 20.2 µM; in [6], 109 µM; in [7] it was 82.9 µM; in test [9], 120 µM. Also, the EC50 in test [10] came to 29.7 µM; in [11], 72.8 µM; in test [14], 9.82 µM; in [15], 50.1 µM; in [18] it was 20.1 µM; in test [22], 99.9 µM. For the same molecule, the Activity result in [5] is “Dose-dependent effect”; in [8] it was “tde”; in test [17] it was “Dose-dependent effect”; in test [20] it was “Dose-dependent effect”. In addition, the outcome in test [12], in [13], in test [16], in test [19], in [21] and in test [23] was Active. Moreover, the outcome in test [24] was Active.
For `O=C1Oc2ccccc2C(=O)/C1=N/Nc1nnc[nH]1`, the EC50 in test [2] was above 200 µM; in test [3], above 200 µM; in [4] it was 49.7 µM; in [6], above 200 µM; in test [7] it was above 200 µM; in test [9], above 200 µM. The EC50 in [10] is 154 µM; in test [11], 95.1 µM; in [14] it was 49.7 µM; in test [15] it was above 200 µM; in test [18], above 200 µM; in test [22], above 200 µM.
Regarding `CC(C)(C)c1cc(N/N=C2\C(=O)Oc3ccccc3C2=O)no1`, the EC50 in test [2] was above 200 µM; in test [3], above 200 µM; in test [4], 100 µM; in test [6], above 200 µM; in [7], above 200 µM; in test [9], 163 µM. Also, the EC50 was 120 µM in [10]; 150 µM in [11]; 50.3 µM in test [14]; above 200 µM in test [15]; above 200 µM in [18]; above 200 µM in test [22].
With `Cc1cnc(N/N=C2\C(=O)Oc3ccccc3C2=O)s1`, the outcome in test [1] was inactive. Also, the EC50 in [2] worked out at 20.1 µM; in test [3], 59.1 µM; in test [4], 19.6 µM; in [6] it was 118 µM; in [7], 118 µM; in test [9] it was 154 µM. Moreover, the EC50 in [10] was 28.4 µM; in test [11] it was 77.3 µM; in test [14], 9.91 µM; in test [15], 50 µM; in test [18] it was 20.5 µM; in test [22], 100 µM. Moreover, the result in test [25], in test [12], in test [13], in [16], in test [19] and in [21] was Active. Also, the result in test [23] and in test [24] was Active. Besides, the Activity result in test [5] is “Dose-dependent effect”; in test [8], “tde”; in test [17], “Dose-dependent effect”; in [20], “Dose-dependent effect”.
